Calls of active or inactive are those of the source. The rule behind the calls is not given here. *1 amine or outer side, *2 acyl side, *3 side chain or, on linkers, in order; H or OH if unused. Where a SMILES comes first, the peptide text is derived from it. [ ]: non-standard residue; d: D form. The star is where a group is joined. X4 = O=C(Nc1ccc(C(F)(F)F)cc1)c1cc(/C=N\OCC(=O)*)ccc1O; X2 = C/C(=N\OCC(=O)*)c1ccc(NC(=O)c2cc(Br)ccc2O)cc1; X1 = C/C(=N\OCC(=O)[*:2])c1ccc(N[*:1])cc1; Benzoyl(5-Br-2-OH) = O=C(c1cc(Br)ccc1O)*; Palmitoyl = CCCCCCCCCCCCCCCC(=O)*; Decanoyl = CCCCCCCCCC(=O)*; X3 = O=C(c1cc(Cl)ccc1O)*; Butyryl = CCCC(=O)*
System: Mycobacterium tuberculosis
Assay: Antimycobacterial activity against isoniazid and rifampicin resistant Mycobacterium tuberculosis A8 ATCC 35822 assessed as reduction in colony forming unit after 28 days by serial dilution method
Format: functional, organism-based
Details: time 28.0 day
How it was run: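 After the 4-week MIC incubation in Sula semisynthetic medium (pH 6.5), growth inhibition confirmed by plating on Löwenstein-Jensen solid medium and counting colony forming units.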

Row | Compound | Activity
1 | C/C(=N\OCC(=O)NCCCC[C@H](NC(=O)[C@@H]1CCCN1C(=O)[C@H](CCCCN)NC(=O)[C@@H](NC(=O)CNC(=O)[C@H](CCCCNC(=O)CO/N=C(\C)c1ccc(NC(=O)c2cc(Br)ccc2O)cc1)NC(=O)[C@@H]1CCCN1C(=O)[C@H](CCCCN)NC(=O)[C@@H](NC(=O)[C@H](CCCNC(=N)N)NC(=O)[C@@H]1CCCN1C(=O)[C@H](CCCCN)NC(=O)[C@@H](N)[C@@H](C)O)[C@@H](C)O)[C@@H](C)O)C(=O)NCC(=O)O)c1ccc(NC(=O)c2cc(Br)ccc2O)cc1 (H-TKPRTKPK(X2)GTKPK(X2)G-OH) | Active
2 | C/C(=N\OCC(=O)N[C@H](C(=O)N[C@@H](CCCCN)C(=O)N1CCC[C@H]1C(=O)N[C@@H](CCCCN)C(=O)NCC(=O)N[C@H](C(=O)N[C@@H](CCCCN)C(=O)N1CCC[C@H]1C(=O)N[C@@H](CCCCN)C(=O)NCC(N)=O)[C@@H](C)O)[C@@H](C)O)c1ccc(NC(=O)c2cc(Br)ccc2O)cc1 ({Benzoyl(5-Br-2-OH)}-[X1]TKPKGTKPKG-NH2) | Active
3 | C/C(=N\OCC(=O)N[C@H](C(=O)O)[C@@H](C)O)c1ccc(NC(=O)c2cc(Br)ccc2O)cc1 | Active
4 | C[C@@H](O)[C@H](NC(=O)CNC(=O)[C@H](CCCCN)NC(=O)[C@@H]1CCCN1C(=O)[C@H](CCCCN)NC(=O)[C@@H](NC(=O)CNC(=O)[C@H](CCCCN)NC(=O)[C@@H]1CCCN1C(=O)[C@H](CCCCN)NC(=O)[C@@H](NC(=O)CNC(=O)[C@H](CCCCN)NC(=O)[C@@H]1CCCN1C(=O)[C@H](CCCCN)NC(=O)[C@@H](NC(=O)CO/N=C\c1ccc(O)c(C(=O)Nc2ccc(C(F)(F)F)cc2)c1)[C@@H](C)O)[C@@H](C)O)[C@@H](C)O)C(=O)N[C@@H](CCCCN)C(=O)N1CCC[C@H]1C(=O)N[C@@H](CCCCN)C(=O)NCC(N)=O (X4-TKPKGTKPKGTKPKGTKPKG-NH2) | Active
5 | C/C(=N\OCC(=O)N[C@H](C(=O)N[C@@H](CCCCN)C(=O)N1CCC[C@H]1C(=O)N[C@@H](CCCCN)C(=O)NCC(=O)N[C@H](C(=O)N[C@@H](CCCCN)C(=O)N1CCC[C@H]1C(=O)N[C@@H](CCCCN)C(=O)NCC(=O)N[C@H](C(=O)N[C@@H](CCCCN)C(=O)N1CCC[C@H]1C(=O)N[C@@H](CCCCN)C(=O)NCC(=O)N[C@H](C(=O)N[C@@H](CCCCN)C(=O)N1CCC[C@H]1C(=O)N[C@@H](CCCCN)C(=O)NCC(N)=O)[C@@H](C)O)[C@@H](C)O)[C@@H](C)O)[C@@H](C)O)c1ccc(NC(=O)c2cc(Br)ccc2O)cc1 ({Benzoyl(5-Br-2-OH)}-[X1]TKPKGTKPKGTKPKGTKPKG-NH2) | Active
6 | CCCC(=O)NCCCC[C@H](NC(=O)[C@@H]1CCCN1C(=O)[C@H](CCCCN)NC(=O)[C@@H](NC(=O)CO/N=C(\C)c1ccc(NC(=O)c2cc(Br)ccc2O)cc1)[C@@H](C)O)C(=O)NCC(=O)N[C@H](C(=O)N[C@@H](CCCCN)C(=O)N1CCC[C@H]1C(=O)N[C@@H](CCCCN)C(=O)NCC(=O)N[C@H](C(=O)N[C@@H](CCCCN)C(=O)N1CCC[C@H]1C(=O)N[C@@H](CCCCN)C(=O)NCC(=O)N[C@H](C(=O)N[C@@H](CCCCN)C(=O)N1CCC[C@H]1C(=O)N[C@@H](CCCCN)C(=O)NCC(N)=O)[C@@H](C)O)[C@@H](C)O)[C@@H](C)O ({Benzoyl(5-Br-2-OH)}-[X1]TKPK(Butyryl)GTKPKGTKPKGTKPKG-NH2) | Active
7 | CCCCCCCCCC(=O)NCCCC[C@H](NC(=O)[C@@H]1CCCN1C(=O)[C@H](CCCCN)NC(=O)[C@@H](NC(=O)CO/N=C(\C)c1ccc(NC(=O)c2cc(Br)ccc2O)cc1)[C@@H](C)O)C(=O)NCC(N)=O ({Benzoyl(5-Br-2-OH)}-[X1]TKPK(Decanoyl)G-NH2) | Active
8 | C/C(=N\OCC(=O)N[C@H](C(=O)N[C@@H](CCCCN)C(=O)N1CCC[C@H]1C(=O)N[C@@H](CCCCN)C(=O)NCC(=O)N[C@H](C(=O)N[C@@H](CCCCN)C(=O)N1CCC[C@H]1C(=O)N[C@@H](CCCCN)C(=O)NCC(=O)N[C@H](C(=O)N[C@@H](CCCCN)C(=O)N1CCC[C@H]1C(=O)N[C@@H](CCCCN)C(=O)NCC(=O)N[C@H](C(=O)N[C@@H](CCCCN)C(=O)N1CCC[C@H]1C(=O)N[C@@H](CCCCN)C(=O)NCC(N)=O)[C@@H](C)O)[C@@H](C)O)[C@@H](C)O)[C@@H](C)O)c1ccc(NC(=O)c2cc(Cl)ccc2O)cc1 (X3-[X1]TKPKGTKPKGTKPKGTKPKG-NH2) | Active
9 | CCCCCCCCCCCCCCCC(=O)NCCCC[C@H](NC(=O)[C@@H]1CCCN1C(=O)[C@H](CCCCN)NC(=O)[C@@H](NC(=O)CO/N=C(\C)c1ccc(NC(=O)c2cc(Br)ccc2O)cc1)[C@@H](C)O)C(=O)NCC(=O)N[C@H](C(=O)N[C@@H](CCCCN)C(=O)N1CCC[C@H]1C(=O)N[C@@H](CCCCN)C(=O)NCC(=O)N[C@H](C(=O)N[C@@H](CCCCN)C(=O)N1CCC[C@H]1C(=O)N[C@@H](CCCCN)C(=O)NCC(=O)N[C@H](C(=O)N[C@@H](CCCCN)C(=O)N1CCC[C@H]1C(=O)N[C@@H](CCCCN)C(=O)NCC(N)=O)[C@@H](C)O)[C@@H](C)O)[C@@H](C)O ({Benzoyl(5-Br-2-OH)}-[X1]TKPK(Palmitoyl)GTKPKGTKPKGTKPKG-NH2) | Active
10 | CCCCCCCCCCCCCCCC(=O)NCCCC[C@H](NC(=O)[C@@H]1CCCN1C(=O)[C@H](CCCCN)NC(=O)[C@@H](NC(=O)CO/N=C(\C)c1ccc(NC(=O)c2cc(Br)ccc2O)cc1)[C@@H](C)O)C(=O)NCC(N)=O ({Benzoyl(5-Br-2-OH)}-[X1]TKPK(Palmitoyl)G-NH2) | Active
11 | CCCCCCCCCCCCCCCC(=O)NCCCC[C@H](NC(=O)[C@@H]1CCCN1C(=O)[C@H](CCCCN)NC(=O)[C@@H](NC(=O)CO/N=C(\C)c1ccc(NC(=O)c2cc(Cl)ccc2O)cc1)[C@@H](C)O)C(=O)NCC(=O)N[C@H](C(=O)N[C@@H](CCCCN)C(=O)N1CCC[C@H]1C(=O)N[C@@H](CCCCN)C(=O)NCC(=O)N[C@H](C(=O)N[C@@H](CCCCN)C(=O)N1CCC[C@H]1C(=O)N[C@@H](CCCCN)C(=O)NCC(=O)N[C@H](C(=O)N[C@@H](CCCCN)C(=O)N1CCC[C@H]1C(=O)N[C@@H](CCCCN)C(=O)NCC(N)=O)[C@@H](C)O)[C@@H](C)O)[C@@H](C)O (X3-[X1]TKPK(Palmitoyl)GTKPKGTKPKGTKPKG-NH2) | Active
12 | C/C(=N\OCC(=O)NCCCC[C@H](NC(=O)[C@@H]1CCCN1C(=O)[C@H](CCCCN)NC(=O)[C@@H](NC(=O)CO/N=C(\C)c1ccc(NC(=O)c2cc(Br)ccc2O)cc1)[C@@H](C)O)C(=O)NCC(=O)N[C@H](C(=O)N[C@@H](CCCCN)C(=O)N1CCC[C@H]1C(=O)N[C@@H](CCCCN)C(=O)NCC(=O)N[C@H](C(=O)N[C@@H](CCCCN)C(=O)N1CCC[C@H]1C(=O)N[C@@H](CCCCN)C(=O)NCC(=O)N[C@H](C(=O)N[C@@H](CCCCN)C(=O)N1CCC[C@H]1C(=O)N[C@@H](CCCCN)C(=O)NCC(N)=O)[C@@H](C)O)[C@@H](C)O)[C@@H](C)O)c1ccc(NC(=O)c2cc(Br)ccc2O)cc1 ({Benzoyl(5-Br-2-OH)}-[X1]TKPK(X2)GTKPKGTKPKGTKPKG-NH2) | Active
13 | C/C(=N\OCC(=O)NCC(=O)N[C@@H](Cc1ccccc1)C(=O)N[C@@H](CC(C)C)C(=O)NCC(=O)N[C@H](C(=O)N[C@@H](CCCCN)C(=O)N1CCC[C@@H]1C(=O)N[C@H](CCCNC(=N)N)C(=O)O)[C@@H](C)O)c1ccc(NC(=O)c2cc(Br)ccc2O)cc1 | Active
14 | C/C(=N\OCC(=O)N[C@H](C(=O)N[C@@H](CCCCN)C(=O)N1CCC[C@H]1C(=O)N1CCC[C@@H]1C(=O)N[C@H](CCCNC(=N)N)C(=O)O)[C@@H](C)O)c1ccc(NC(=O)c2cc(Br)ccc2O)cc1 | Active
15 | CCCCCCCCCC(=O)NCCCC[C@H](NC(=O)[C@@H]1CCCN1C(=O)[C@H](CCCCN)NC(=O)[C@@H](NC(=O)CO/N=C(\C)c1ccc(NC(=O)c2cc(Br)ccc2O)cc1)[C@@H](C)O)C(=O)NCC(=O)N[C@H](C(=O)N[C@@H](CCCCN)C(=O)N1CCC[C@H]1C(=O)N[C@@H](CCCCN)C(=O)NCC(=O)N[C@H](C(=O)N[C@@H](CCCCN)C(=O)N1CCC[C@H]1C(=O)N[C@@H](CCCCN)C(=O)NCC(=O)N[C@H](C(=O)N[C@@H](CCCCN)C(=O)N1CCC[C@H]1C(=O)N[C@@H](CCCCN)C(=O)NCC(N)=O)[C@@H](C)O)[C@@H](C)O)[C@@H](C)O ({Benzoyl(5-Br-2-OH)}-[X1]TKPK(Decanoyl)GTKPKGTKPKGTKPKG-NH2) | Active
16 | C/C(=N\OCC(=O)NCC(=O)O)c1ccc(NC(=O)c2cc(Br)ccc2O)cc1 | Active
17 | C/C(=N\OCC(=O)NCC(=O)N[C@@H](Cc1ccccc1)C(=O)N[C@@H](CC(C)C)C(=O)NCC(=O)N[C@H](C(=O)N[C@@H](CCCCN)C(=O)N1CCC[C@@H]1C(=O)N[C@H](CCCCN)C(=O)NCC(=O)N[C@@H](C(=O)N[C@H](CCCCN)C(=O)N1CCC[C@H]1C(=O)N[C@H](CCCCN)C(=O)NCC(=O)N[C@@H](C(=O)N[C@@H](CCCCN)C(=O)N1CCC[C@@H]1C(=O)N[C@H](CCCCN)C(=O)NCC(=O)N[C@@H](C(=O)N[C@H](CCCCN)C(=O)N1CCC[C@H]1C(=O)N[C@H](CCCCN)C(=O)NCC(N)=O)[C@H](C)O)[C@H](C)O)[C@H](C)O)[C@@H](C)O)c1ccc(NC(=O)c2cc(Br)ccc2O)cc1 | Active
18 | C/C(=N\OCC(=O)NCC(=O)N[C@@H](Cc1ccccc1)C(=O)N[C@@H](CC(C)C)C(=O)NCC(=O)N[C@H](C(=O)N[C@@H](CCCCN)C(=O)N1CCC[C@@H]1C(=O)N1CCC[C@H]1C(=O)N[C@H](CCCNC(=N)N)C(=O)O)[C@@H](C)O)c1ccc(NC(=O)c2cc(Br)ccc2O)cc1 | Active
19 | CCCCCCCCCCCCCCCC(=O)NCCCC[C@H](NC(=O)[C@@H]1CCCN1C(=O)[C@H](CCCCN)NC(=O)[C@@H](NC(=O)CNC(=O)[C@H](CCCCN)NC(=O)[C@@H]1CCCN1C(=O)[C@H](CCCCN)NC(=O)[C@@H](NC(=O)CNC(=O)[C@H](CCCCN)NC(=O)[C@@H]1CCCN1C(=O)[C@H](CCCCN)NC(=O)[C@@H](NC(=O)CO/N=C(\C)c1ccc(NC(=O)c2cc(Br)ccc2O)cc1)[C@@H](C)O)[C@@H](C)O)[C@@H](C)O)C(=O)NCC(=O)N[C@H](C(=O)N[C@@H](CCCCN)C(=O)N1CCC[C@H]1C(=O)N[C@@H](CCCCN)C(=O)NCC(N)=O)[C@@H](C)O ({Benzoyl(5-Br-2-OH)}-[X1]TKPKGTKPKGTKPK(Palmitoyl)GTKPKG-NH2) | Active

Source: ChEMBL document CHEMBL5252539, “In vitro biological evaluation of new antimycobacterial salicylanilide-tuftsin conjugates” (Eur J Med Chem, 2017)
